Data published in ChEMBL document CHEMBL1255336, “Single-dose safety and pharmacokinetics of ST-246, a novel orthopoxvirus egress inhibitor” (Antimicrob Agents Chemother, 2008).

Columns and labels:
[1] = system: Homo sapiens; experiment: Toxicity in fasting healthy human assessed as back pain at 500 mg, po administered as single dose measured after 48 hrs; format: organism-based; settings: in vivo
Method in brief: (§1)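 Randomized, placebo-controlled single oral dose in healthy adults, groups of 10 (8 drug, 2 placebo), dose escalated after safety review. Fasting groups got 500, 1,000 or 2,000 mg; one group got 1,000 mg fed. Treatment-emergent adverse events, vital signs, hematology, chemistries, urinalysis and ECG were recorded through day 1 and follow-up at weeks 1 and 4. Drug relation was judged blinded.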

[2] = Cmax in fasting healthy human at 500 mg, po administered as single dose measured after 48 hrs; format: ADME, organism-based; parameters: dose 500 mg, route oral; settings: in vivo
Method in brief: (§2)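 Randomised placebo-controlled single oral dose in healthy subjects (8 active, 2 placebo per group); groups 1–3 fasting, group 4 nonfasting. Plasma sampled predose to 48 h (groups 1–3) or 72 h (group 4), centrifuged 4°C, stored –70°C. LC-MS/MS with analog internal standard. Noncompartmental analysis on actual times; Cmax observed; AUC by trapezoid rule, extrapolated with kel; CL = dose/AUC0-∞.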

[3] = AUC(0 to infinity) in fasting healthy human at 500 mg, po administered as single dose measured after 48 hrs; format: ADME, organism-based; parameters: dose 500 mg, route oral, time infinity; settings: plasma; method in brief: as §2
[4] = Cmax in nonfasting healthy human at 1000 mg, po administered as single dose measured after 72 hrs; format: ADME, organism-based; parameters: dose 1000 mg, route oral; settings: in vivo; method in brief: as §2
[5] = Median half life in fasting healthy human at 2000 mg, po administered as single dose measured after 48 hrs; format: ADME, organism-based; settings: in vivo
Method in brief: (§3)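 Healthy volunteers, 8 per group on active drug (2 placebo), single fasting oral dose. Venous plasma drawn predose and 0.5–12, 24, 48 h postdose, kept at –70°C, assayed by validated LC-MS/MS with analog internal standard. Noncompartmental analysis on actual times; Tmax observed directly; kel by log-linear regression of ≥3 terminal points; CL = dose/AUC0-∞. Median values.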

[6] = Apparent oral clearance in fasting healthy human at 1000 mg, po administered as single dose measured after 48 hrs; format: ADME, organism-based; settings: in vivo; method in brief: as §2
[7] = Tmax in fasting healthy human at 1000 mg, po administered as single dose measured after 48 hrs; format: ADME, organism-based; settings: in vivo
[8] = AUClast in nonfasting healthy human at 1000 mg, po administered as single dose measured after 72 hrs; format: ADME, organism-based; parameters: time < 72 hr, dose 1000 mg, route oral; settings: plasma; method in brief: as §2
[9] = Plasma clearance in nonfasting healthy human at 1000 mg, po administered as single dose measured after 72 hrs; format: ADME, organism-based; method in brief: as §2
[10] = Cmax in fasting healthy human at 2000 mg, po administered as single dose measured after 48 hrs; format: ADME, organism-based; parameters: dose 2000 mg, route oral; settings: in vivo; method in brief: as §2
[11] = Median half life in fasting healthy human at 500 mg, po administered as single dose measured after 48 hrs; format: ADME, organism-based; settings: in vivo; method in brief: as §3
[12] = Tmax in nonfasting healthy human at 1000 mg, po administered as single dose measured after 72 hrs; format: ADME, organism-based; settings: in vivo
Method in brief: (§4)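 Healthy volunteers (8 active, 2 placebo) given a single 1,000 mg oral dose in the fed state. Plasma sampled predose, at 0.5–12 h, 24, 48 and 72 h postdose and analysed by validated LC-MS/MS. Noncompartmental analysis on actual sampling times. Tmax observed directly; t1/2 from kel fitted to ≥3 terminal log-linear points. Median values.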

[13] = system: Homo sapiens; experiment: Toxicity in healthy human assessed as adverse events at 1000 mg, po administered as single dose measured after 72 hrs; format: organism-based; settings: in vivo; method in brief: as §1
[14] = system: Homo sapiens; experiment: Toxicity in healthy human assessed as headache at 1000 mg, po administered as single dose measured after 72 hrs; format: organism-based; settings: in vivo; method in brief: as §1
[15] = system: Homo sapiens; experiment: Median half life in fasting healthy human at 1000 mg, po administered as single dose measured after 48 hrs; format: ADME, organism-based; settings: in vivo
[16] = Cmax in fasting healthy human at 1000 mg, po administered as single dose measured after 48 hrs; format: ADME, organism-based; parameters: dose 1000 mg, route oral; settings: in vivo; method in brief: as §2
[17] = system: Homo sapiens; experiment: Toxicity in fasting healthy human assessed as adverse events at 500 mg, po administered as single dose measured after 48 hrs; format: organism-based; settings: in vivo
Method in brief: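 Healthy subjects given single oral dose, 8 active and 2 placebo per group. Safety covered adverse events, vital signs, ECG (day 1 and week 4), hematology, chemistries, urinalysis before and after dosing. Follow-up visits at week 1 and week 4. Cohort safety was reviewed before the next dose group.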

[18] = system: Homo sapiens; experiment: Toxicity in fasting healthy human assessed as headache at 500 mg, po administered as single dose measured after 48 hrs; format: organism-based; settings: in vivo; method in brief: as §1
[19] = AUClast in fasting healthy human at 500 mg, po administered as single dose measured after 48 hrs; format: ADME, organism-based; parameters: dose 500 mg, time < 48 hr, route oral; settings: plasma; method in brief: as §2
[20] = system: Homo sapiens; experiment: Toxicity in fasting healthy human assessed as feeling abnormal at 500 mg, po administered as single dose measured after 48 hrs; format: organism-based; settings: in vivo; method in brief: as §1
[21] = Apparent oral clearance in fasting healthy human at 2000 mg, po administered as single dose measured after 48 hrs; format: ADME, organism-based; settings: in vivo; method in brief: as §3
[22] = Apparent oral clearance in nonfasting healthy human at 1000 mg, po administered as single dose measured after 72 hrs; format: ADME, organism-based; settings: in vivo; method in brief: as §2
[23] = AUClast in fasting healthy human at 2000 mg, po administered as single dose measured after 48 hrs; format: ADME, organism-based; parameters: time < 48 hr, dose 2000 mg, route oral; settings: plasma; method in brief: as §2
[24] = Terminal half life in fasting healthy human at 500 mg, po administered as single dose measured after 48 hrs; format: ADME, organism-based; settings: in vivo; method in brief: as §3
[25] = AUC(0 to infinity) in nonfasting healthy human at 1000 mg, po administered as single dose measured after 72 hrs; format: ADME, organism-based; parameters: dose 1000 mg, time infinity, route oral; settings: plasma; method in brief: as §2
[26] = Plasma clearance in fasting healthy human at 2000 mg, po administered as single dose measured after 48 hrs; format: ADME, organism-based; method in brief: as §2
[27] = Terminal half life in fasting healthy human at 1000 mg, po administered as single dose measured after 48 hrs; format: ADME, organism-based; settings: in vivo; method in brief: as §3
[28] = Apparent oral clearance in fasting healthy human at 500 mg, po administered as single dose measured after 48 hrs; format: ADME, organism-based; settings: in vivo; method in brief: as §2
[29] = Plasma clearance in fasting healthy human at 1000 mg, po administered as single dose measured after 48 hrs; format: ADME, organism-based; method in brief: as §2
[30] = AUC(0 to infinity) in fasting healthy human at 2000 mg, po administered as single dose measured after 48 hrs; format: ADME, organism-based; parameters: dose 2000 mg, time infinity, route oral; settings: plasma; method in brief: as §2
[31] = Tmax in fasting healthy human at 2000 mg, po administered as single dose measured after 48 hrs; format: ADME, organism-based; settings: in vivo; method in brief: as §3
[32] = system: Homo sapiens; experiment: Toxicity in fasting healthy human assessed as adverse events at 1000 mg, po administered as single dose measured after 48 hrs; format: organism-based; settings: in vivo; method in brief: as §1
[33] = Tmax in fasting healthy human at 500 mg, po administered as single dose measured after 48 hrs; format: ADME, organism-based; settings: in vivo; method in brief: as §3
[34] = Apparent Cmax in nonfasting healthy human at 1000 mg, po administered as single dose measured after 72 hrs; format: ADME, organism-based; parameters: dose 1000 mg, route oral; settings: in vivo; method in brief: as §2
[35] = AUClast in fasting healthy human at 1000 mg, po administered as single dose measured after 48 hrs; format: ADME, organism-based; parameters: dose 1000 mg, time < 48 hr, route oral; settings: plasma; method in brief: as §2
[36] = AUC(0 to infinity) in fasting healthy human at 1000 mg, po administered as single dose measured after 48 hrs; format: ADME, organism-based; parameters: dose 1000 mg, time infinity, route oral; settings: plasma; method in brief: as §2
[37] = Plasma clearance in fasting healthy human at 500 mg, po administered as single dose measured after 48 hrs; format: ADME, organism-based; method in brief: as §2
[38] = Terminal half life in fasting healthy human at 2000 mg, po administered as single dose measured after 48 hrs; format: ADME, organism-based; settings: in vivo; method in brief: as §3
[39] = Terminal half life in nonfasting healthy human at 1000 mg, po administered as single dose measured after 72 hrs; format: ADME, organism-based; settings: in vivo; method in brief: as §4
[40] = system: Homo sapiens; experiment: Toxicity in fasting healthy human assessed as neutropenia at 1000 mg, po administered as single dose measured after 48 hrs; format: organism-based; settings: in vivo; method in brief: as §1
[41] = system: Homo sapiens; experiment: Toxicity in fasting healthy human assessed as constipation at 1000 mg, po administered as single dose measured after 48 hrs; format: organism-based; settings: in vivo; method in brief: as §1

O=C(NN1C(=O)[C@@H]2[C@@H]3C=C[C@@H]([C@H]4C[C@@H]34)[C@@H]2C1=O)c1ccc(C(F)(F)F)cc1 [TECOVIRIMAT]
Activity [1]: 12.5%
Cmax [2]: 934 ng/mL
AUC(0-inf) [3]: 9810 ng·h/mL
Cmax [4]: 2930 ng/mL
half-life [5]: 18.9 h
CL/F [6]: 817 mL/min
Tmax [7]: 3 h
AUC(0-t) at 72 h [8]: 34100 ng·h/mL
CL/F [9]: 513 mL/min
Cmax [10]: 2550 ng/mL
half-life [11]: 20.9 h
Tmax [12]: 5 h
Activity [13]: 12.5%
Activity [14]: 12.5%
t1/2 [15]: 19.8 h
Cmax [16]: 1810 ng/mL
Activity [17]: 25%
Activity [18]: 12.5%
AUC(0-t) at 48 h [19]: 9880 ng·h/mL
Activity [20]: 12.5%
CL/F [21]: 1320 mL/min
CL/F [22]: 500 mL/min
AUC(0-t) at 48 h [23]: 24500 ng·h/mL
half-life [24]: 26 h
AUC(0-inf) [25]: 35900 ng·h/mL
CL/F [26]: 1290 mL/min
half-life [27]: 40 h
CL/F [28]: 883 mL/min
CL/F [29]: 838 mL/min
AUC(0-inf) [30]: 25700 ng·h/mL
Tmax [31]: 3 h
Activity [32]: 12.5%
Tmax [33]: 2 h
Cmax [34]: 3120 ng/mL
AUC(0-t) at 48 h [35]: 21100 ng·h/mL
AUC(0-inf) [36]: 24900 ng·h/mL
CL/F [37]: 860 mL/min
half-life [38]: 22 h
half-life [39]: 17 h
Activity [40]: 12.5%
Activity [41]: 12.5%
